# Assay outcomes deposited in PubChem by several laboratories.
# Runt-SMMHC FRET = inhibitors of human RUNX1 Runt domain binding to CBFb-SMMHC. Q01196+Q13951. Cerulean-Runt/Venus-CBFb-SMMHC FRET ratio 530/480, 1 h. inhibition, % at 20 µM. 220,000 tested, 0.74% active. AID 1434;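 active = mean inhibition across duplicate retests at 20 µM reaching about 50%, limit read from the data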;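 note: 0% = DMSO wells and 100% = wells with excess untagged CBFb-SMMHC; inhibitors lower the FRET ratio by blocking Runt binding to CBFb-SMMHC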
# Target sequence (Q01196 whole entry, looked up, the tested form may be a part): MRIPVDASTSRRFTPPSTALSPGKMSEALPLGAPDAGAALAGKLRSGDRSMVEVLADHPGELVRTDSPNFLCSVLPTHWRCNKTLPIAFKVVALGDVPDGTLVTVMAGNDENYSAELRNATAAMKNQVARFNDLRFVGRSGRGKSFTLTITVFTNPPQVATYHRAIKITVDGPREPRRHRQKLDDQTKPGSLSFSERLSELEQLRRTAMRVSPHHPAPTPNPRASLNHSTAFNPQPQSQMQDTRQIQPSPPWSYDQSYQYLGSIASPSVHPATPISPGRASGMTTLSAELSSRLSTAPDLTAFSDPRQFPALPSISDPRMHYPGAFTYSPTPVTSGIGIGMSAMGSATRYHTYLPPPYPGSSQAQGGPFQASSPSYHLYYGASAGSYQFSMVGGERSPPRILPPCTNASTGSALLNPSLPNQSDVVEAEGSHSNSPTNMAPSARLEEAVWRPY
# Target sequence (Q13951 whole entry, looked up, the tested form may be a part): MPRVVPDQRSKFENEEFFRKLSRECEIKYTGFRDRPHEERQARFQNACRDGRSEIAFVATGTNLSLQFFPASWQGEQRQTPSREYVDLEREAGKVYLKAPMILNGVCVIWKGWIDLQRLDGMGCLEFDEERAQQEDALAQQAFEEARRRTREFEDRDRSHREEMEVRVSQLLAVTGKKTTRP
# Runt-CBFb FRET = Runt domain-CBFb interaction inhibition; inhibition, % at 20 µM; Cerulean-Runt/Venus-CBFb FRET ratio 530/480, 1 h; AID 1496; 220,000 tested, 0.46% active;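 active = inhibition over about 50% at 20 µM in the single-dose screen, limit read from the data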;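 note: 0% = DMSO wells and 100% = excess unlabeled CBFb competitor control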
#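 Reagent – Venus-CBFb binding partner, 100 nM · Assay system – Cerulean-tagged RUNX1 Runt domain (FRET donor) fusion protein · Input – 100 nM per protein · Incubation – two 1 h room-temperature incubations shielded from light · Measured by – FRET fluorescence · Medium – Tris buffer pH 7.5 with salts and BSA · Benchmarks – unlabeled CBFb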
# CaV13 FRET inh = Primary screen for inhibitors of IQ motif and Ca2+-dependent inactivation inhibitor domain binding in CACNA1D, Förster resonance energy transfer in living cells, …. inhibition, % at 12.3 µM. 340,000 tested, 0.098% active. HEK cells, CFP/YFP FRET ICDI-IQ, plate reader, 10 min; percent FRET-ratio fall versus neutral wells;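 active = mean replicate inhibition of at least 30% and at least 1% of replicates passing that level; inconclusive = only one of the two criteria is met; inactive = neither criterion is met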;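 note: 0% = median of the neutral control wells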
# RanGTP-Imp inh = inhibitors of RanGTP-importin-beta interaction, primary screen, biochemical, FRET, CFP-Ran, YFP-importin-beta, homogeneous; 300,000 tested, 1.1% active; inhibition, % (test concentration not listed); cell-free CFP-Ran/YFP-importin-beta FRET ratio; AID 2216;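 active = more than half of the replicate wells show a fall in the fluorescence ratio signal beyond about 16%, limit read from the data, passing the limit was not always enough; inconclusive = exactly half of the replicate wells pass the set limit; inactive = fewer than half of replicates pass the limit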;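 note: 0% = DMSO wells and 100% = Ran loaded with GDP instead of GTP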
# Hck Nef HTS = inhibitors of human Hck kinase activated by Nef. P08631. Recombinant Hck-YEEI plus Nef, Z-Lyte FRET kinase assay. inhibition, % at 20 µM. 220,000 tested, 0.68% active;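 active = Hck-Nef kinase inhibition above about 50%, limit read from the data; inactive = inhibition below that limit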;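 note: 0% = DMSO with Hck plus Nef and 100% = Hck alone without Nef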
# An asterisk follows results filed as active; u = inconclusive; x = no result given. The list is not random: actives were taken first. Their share in the collection is about 1.5%.
SMILES,Runt-SMMHC FRET,Runt-CBFb FRET,CaV13 FRET inh,RanGTP-Imp inh,Hck Nef HTS
CCOC(=O)c1cnc(-n2nc(C)cc2C)nc1Nc1ccc(C)cc1,-4,3,-4,1,2
CCOC(=O)c1c(NC(=O)C(C)Sc2cccc[n+]2[O-])sc2c1CCN(Cc1ccccc1)C2 (centres undefined),81*,112*,-3,x,5
Cc1c(CC(=O)N2CCN(C(=O)C3COc4ccccc4O3)CC2)c(=O)oc2cc(O)cc(O)c12 (centres undefined),x,x,-7,5,x
CCOc1cc(/C=C\c2nc(O)c([N+](=O)[O-])c(=O)[nH]2)ccc1OC(C)C,x,x,-3,7,x
CC1CCCCC1NC(=O)c1cc(S(=O)(=O)N2CCCCC2)ccc1N1CCOCC1 (centres undefined),x,x,-5,x,x
CCOC(=O)C1=C(C)NC2=C(C(=O)C(C(=O)OCC)C(c3ccco3)C2)C1c1ccccn1 (centres undefined),38,21,-3,32*,17
Cn1c(=O)nc2n(Cc3ccccc3)c3cccc(Cl)c3cc-2c1=O,60*,95*,-7,64*,3
COc1ccc(-n2c(N)c(C(=O)NCC3CCCO3)c3nc4ccccc4nc32)c(OC)c1 (centres undefined),106*,44,x,52*,75*
N#Cc1sc2nc(-c3cccs3)cc(-c3ccc(F)cc3)c2c1N,-95,-35,-8,-18,-3
CCCOc1ccc2cc(C(=O)NCc3ccccc3)c(=O)oc2c1,x,x,-1,59*,x
CC(C)N1CCc2c(sc(NC(=O)c3ccc(S(=O)(=O)N4CCOCC4)cc3)c2C#N)C1,29,15,x,43*,-1
CCCNC(=O)N(C)C[C@H]1Oc2cc(Br)ccc2S(=O)(=O)N([C@@H](C)CO)C[C@@H]1C,x,x,-4,x,x
COc1ccc(OC)c(NC(=S)NCCCN2CCOCC2)c1,-4,-2,-18,-7,-2
CCOC(=O)/C(C#N)=C/c1c(N2CCCCCC2)nc2ccccn2c1=O,x,x,-21,-2,x
N#CC(C#N)=Cc1c[nH]c(=O)c(C#N)c1Nc1ccccc1,x,x,2,67*,x
Cc1ccccc1S(=O)(=O)c1cc(C#N)c(=O)[nH]c1N,134*,87*,2,6,19
O=C(O)C(Cc1ccccc1)N1C(=O)/C(=C/c2cccc3ccccc23)SC1=S (centres undefined),-11,-8,x,x,63*
CCOC(=O)c1c(N)n(-c2ccc(N)cc2)c2nc3ccccc3nc12,6,1,-6,0,-5
CCN(C(=O)C(C)N1C(=O)/C(=C/c2ccco2)SC1=S)C1CCS(=O)(=O)C1 (centres undefined),x,x,-7,3,x
Cc1cccc(OC2CCN(Cc3c(C(=O)N4CCCC4)nc4ccccn34)CC2)c1,-2,0,6,-2,12
CCNC(=S)N/N=C/c1ccc(OCC(=O)Nc2ccc(OC)cc2)c(OC)c1,-1,-2,-3,3,4
CCCn1nc(NC(=O)c2cccs2)c2cc3cc(C)ccc3nc21,80*,49,-4,72*,14
COc1ccc(-n2nc(C(=O)NCC(=O)NCC3CCCO3)c3ccccc3c2=O)c(OC)c1 (centres undefined),2,-2,-5,u,-1
OCCNc1nc(-c2ccccc2)c2cc(Cl)ccc2n1,90*,49,-3,1,12
NC(=O)c1nsc(C(=O)N(Cc2ccc(F)cc2)C(C(=O)NC2CCCC2)c2ccco2)c1N (centres undefined),x,x,-3,5,x
SMILES,Runt-SMMHC FRET,Runt-CBFb FRET,CaV13 FRET inh,RanGTP-Imp inh,Hck Nef HTS
CCCCC(=O)Nc1ccc(NC(=O)c2cnccn2)cn1,-1,1,-6,172*,-15
Cc1onc(-c2ccccc2)c1C(=O)NC(=S)Nc1sc2c(c1C#N)CCC(C)C2 (centres undefined),16,20,-3,-1,-2
C[C@H](NC(=O)c1nc[nH]c1C(=O)N[C@@H](Cc1ccccc1)C(=O)OC(C)(C)C)C(=O)OCc1ccccc1,x,x,35*,-1,x
COC(=O)C1=CNC=C(C(=O)OC)C1c1ccc(Cl)cc1,83*,38,-5,4,32
CCOc1cc(/C=C2\CCCc3c2nc2ccccc2c3C(=O)O)ccc1OC,x,x,5,47*,x
O=c1c2c([nH]c3ccccc13)CCC2,x,x,-5,0,x
COc1ccc(NC(=O)c2cc(-c3sc(NC(=O)c4ccccc4)nc3C)n(Cc3ccccc3)n2)cc1,x,x,-10,x,x
Cc1cc(=O)oc(C)c1C(=O)Nc1ccc2nsnc2c1,3,-2,x,3,1
C[C@@H]1CN([C@H](C)CO)C(=O)CCCn2nncc2CO[C@@H]1CN(C)C(=O)c1ccc(N2CCN(C)CC2)cc1,x,x,-3,x,x
CCCCNc1nc2sc3c(c2c(=O)n1-c1cccc(Cl)c1)CCN(C)C3,126*,49,-4,30*,-24
Cc1c(C)c2cc(Cl)c(O)c(CN3CCN(C)CC3)c2oc1=O,127*,96*,-4,-1,66*
Cc1[nH]nc2c1C(c1ccc(O)cc1)C1=C(CC(C)(C)CC1=O)N2 (centres undefined),-1,0,7,-1,30
O=Cc1coc2c(ccc3ccccc32)c1=O,x,x,x,37*,x
COC(=O)C1CCN(c2cc(=O)n(C3CCCCC3)c(=O)[nH]2)CC1,0,0,x,63*,0
CCOc1cc(/C=C(\C#N)C(=O)Nc2ccccc2C(=O)O)ccc1OC(=O)c1ccc(C)cc1,x,x,-2,1,x
COc1ccccc1N1CCN(C(=O)c2ccc3nc[nH]c3c2)CC1,-4,2,-3,0,1
CCNC(=S)NC(=NCc1cccnc1)Nc1nc(C)cc(C)n1,x,x,-2,19*,x
Fc1ccc(NC(=S)N2CCN(c3cccc(C(F)(F)F)c3)CC2)cc1,1,3,-3,27*,0
Cc1cccc(OC(C)C(=O)N2CCCN(C)CC2)c1C (centres undefined),x,x,x,2,x
O=C(O)CC1NC(=O)N(c2ccccc2)C1=O (centres undefined),-6,-3,x,45*,-10
O=C(CSc1nc(-c2cccs2)cc(C(F)(F)F)n1)Nc1cc(OCC(F)(F)C(F)F)cc([N+](=O)[O-])c1,0,1,-5,-1,2
CC1(C(=O)Nc2ccc3ccccc3c2)CCC(=O)N1CCOc1ccccc1 (centres undefined),x,x,-9,x,x
Cc1ccccc1SCC(=O)NCC1(N2CCCCC2)CCCCC1,x,x,-6,x,x
O=C(NNC(=O)c1ccc2ccccc2n1)c1ccc(O)cc1,x,x,-5,x,x
CC(C)(C)c1ccc(/C=C/C(=O)N2CCOCC2)cc1,2,-3,-18,3,-3
COc1ccc(-n2c(O)c(C=Nc3ccccc3)c3ccccc3c2=O)cc1OC,71,22,-8,-4,17
Nc1cccc2nc3ccccc3cc12,58*,20,x,176*,76*
NC(=S)n1[nH]c(-c2ccc([N+](=O)[O-])cc2)c(N=Nc2ccccc2[N+](=O)[O-])c1=O,-8,2,1,x,45
